Source: PubChem BioAssay (several laboratories)
Hits are enriched below; roughly 1.5% of the tested compounds scored in any of these assays.
HNF4A DNA FP – change in binding of human HNF4A to DNA, primary screen, biochemical, fluorescence polarization, FITC-DNA. Hepatocyte nuclear factor 4-alpha (Homo sapiens), P41235. 360,000 tested, 0.3% active. 1 h. activity change, % at 10 µM; in the data active = activity change above about 30%, passing the limit was not always enough
TPT1 inh – Candida albicans TPT1 enzyme inhibitors, primary screen, biochemical, fluorescence polarization; tRNA 2'-phosphotransferase TPT1 (Candida albicans SC5314); recombinant caTPT1, FP RNA substrate dephosphorylation; inhibition, % at 5 µM; 300,000 tested, 0.81% active; AID 1962, 2009;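 active = inhibition above the mean of all tested compounds plus 3 SD, set per screening campaign, cut at about 24% in these data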;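 note: plate controls were DMSO alone for no effect and ferristatin control at 100 nM for full effect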
CSN deneddyl inh – inhibitors of CSN-mediated cullin deneddylation, primary screen, biochemical, fluorescence polarization, uHTS | COP9 signalosome complex subunit 5 (Homo sapiens), Q92905 | Purified CSN, SCF-Nedd8-OG deneddylation | inhibition, % at 12.5 µM | 360,000 tested, 0.38% active | AID 651999, 2013;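 active = pattern-corrected inhibition above about 35%, with an unprinted fluorescence ratio check between 0.5 and 1.5, limit read from the data, passing the limit was not always enough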;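 note: 0% = enzyme with substrate and 100% = substrate without enzyme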
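test system = HEK293T-derived human Csn5 enzyme | amount = 0.24 nM Csn5 enzyme, final concentration | medium = Tris/NaCl/DTT buffer, pH 7.5 | schedule = 90 min reaction at room temperature | signal = FP | evaluation = inhibition of Csn5 cleavage, % | compound dosing = single dose of 12.5 µM compound with 0.25% DMSO | probe or stimulus = 10 nM SCFSkp2-Nedd8OG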
Rpn11 block – Rpn11 (PSMD14) deubiquitinase inhibitors, primary screen, biochemical, fluorescence polarization, uHTS; inhibition, % at 20 µM; human 26S proteasome, Ub4-pepOG fluorescence polarization; 20S core pre-blocked with epoxomicin; 360,000 tested, 0.59% active; AID 588493, 2011; 26S proteasome non-ATPase regulatory subunit 14 (Homo sapiens), O00487;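 active = inhibition at 20 µM, scaled to each plate's controls, above about 33%, limit read from the data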
Rpn11 confirm – Rpn11 (PSMD14) deubiquitinase inhibitors, confirmation, biochemical, fluorescence polarization, single concentration; shares compounds with Rpn11 block; purified human 26S proteasome, Ub4-pepOG fluorescence polarization; proteasome pretreated with epoxomicin; inhibition, % at 20 µM; 1,900 tested, 29% active
MMP-2 counter – MMP-2 enzyme inhibition, confirmation, counter-screen for RPN11 inhibitor project, biochemical, fluorescence, single concentration. AID 602330, 2012. 1,900 tested, 4% active. shares compounds with Rpn11 block. recombinant MMP-2, FRET peptide cleavage fluorescence. inhibition, % at 20 µM;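 note: human MMP-2 activated beforehand with APMA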
Thrombin FP – bovine thrombin protease inhibition, confirmation, counter-screen for Rpn11 inhibitor project, biochemical, fluorescence polarization, single concentration. shares compounds with Rpn11 block. bovine thrombin cleavage of Ub4-pepOG. inhibition, % at 20 µM. 1,900 tested, 13% active;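 active = mean inhibition at least 40% at 20 µM, or signal 3 deviations below plate average, so some actives read negative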;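 note: plate controls were thrombin with DMSO for no effect and buffer wells lacking thrombin for full effect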
Target sequence (P00735 whole entry, looked up): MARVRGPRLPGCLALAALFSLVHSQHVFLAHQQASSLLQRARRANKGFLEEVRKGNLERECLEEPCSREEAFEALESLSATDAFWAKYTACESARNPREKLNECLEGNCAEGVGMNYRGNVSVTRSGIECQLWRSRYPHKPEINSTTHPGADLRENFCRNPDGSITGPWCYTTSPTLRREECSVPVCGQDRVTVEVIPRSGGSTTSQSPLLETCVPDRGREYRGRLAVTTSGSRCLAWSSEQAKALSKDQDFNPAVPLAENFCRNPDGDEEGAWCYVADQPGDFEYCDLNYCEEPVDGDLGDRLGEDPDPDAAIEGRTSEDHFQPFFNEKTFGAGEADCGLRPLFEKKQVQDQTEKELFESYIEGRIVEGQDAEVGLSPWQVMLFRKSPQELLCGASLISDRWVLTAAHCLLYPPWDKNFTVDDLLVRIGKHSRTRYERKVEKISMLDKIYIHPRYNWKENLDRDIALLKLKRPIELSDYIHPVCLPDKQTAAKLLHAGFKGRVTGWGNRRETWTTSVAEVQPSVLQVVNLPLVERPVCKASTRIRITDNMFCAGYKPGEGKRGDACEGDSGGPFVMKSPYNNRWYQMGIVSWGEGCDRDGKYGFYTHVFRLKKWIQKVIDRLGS
Starred values were filed as active, the others as inactive; . = no result given; + = active, no number. Cut-off read from the data, not from the text of the source, unless noted: active = inhibition above about 40%; inactive = the rest.

SMILES	HNF4A DNA FP	TPT1 inh	CSN deneddyl inh	Rpn11 block	Rpn11 confirm	MMP-2 counter	Thrombin FP
Cc1ccccc1Nc1c(-c2ccccn2)nc2ccccn12	-4	-2	-3	8	.	.	.
COc1c(C=O)cc2c3c1CCCN3CCC2	3	-4	7	6	.	.	.
CCOC(=O)c1cc2c(=Cc3ccc(N(C)C)cc3)c3ccccc3n2[n+]1C	57*	.	19	43*	27	-48	18
CC(C)(C)S(=O)N1Cc2cc(C(=O)N[C@@H]3CCN(Cc4ccccc4)C3)nc(-c3cccc(-c4cc5ccccc5o4)c3)c2[C@@H]1CCO (some centres undefined)	21	.	9	68*	26	15	0
O=C1c2ccccc2C(=O)N1CCCCc1cn(C[C@H]2CC[C@@H]([C@@H]3CC[C@H](Cn4cc(CCCCN5C(=O)c6ccccc6C5=O)nn4)O3)O2)nn1	4	.	2	-5	.	.	.
Cc1ccc2oc(=O)c(/C=C(\O)c3ccco3)nc2c1	41*	4	-3	66*	70*	-31	-13
Cn1c(=O)c(=O)n(C)c2cc(S(=O)(=O)N3CCN(c4ccc(F)cc4)CC3)ccc21	0	1	-3	-1	.	.	.
COc1ccc(N(CC(=O)NCc2ccc3c(c2)OCO3)S(=O)(=O)c2ccccc2[N+](=O)[O-])c(OC)c1	-4	-1	4	56*	-12	-19	-7
COc1ccc(C(=O)Nc2ccc(N3CCCC3)cc2)cc1	9	9	13	43*	13	-10	-6
NS(=O)(=O)c1ccc(NC(=O)CSc2nnc3n2CCCCC3)cc1	-1	.	-4	-1	.	.	.
COc1ccccc1NC(=O)Cn1c(C)nc2c(sc(=S)n2Cc2ccco2)c1=O	3	-1	0	58*	7	-37	1
O=C(N/N=C/c1ccc(Br)cc1)c1ccc(NC(=O)c2ccccc2)cc1	31	.	-2	140*	-1	-24	-10
CCCCC[C@@H]1C=C(C(=O)O)[C@H](c2ccc3c(c2)OCO3)N1S(=O)(=O)c1ccc(C)cc1	-16	.	3	7	.	.	.
COc1ccccc1N1CCN(Cc2cc(Br)c(O)c3ncccc23)CC1	0	-6	1	45*	31	34	-21
Nc1nc(COc2ccc(F)cc2Cl)nc(N2CCCCC2)n1	3	0	-1	-1	.	.	.
CC(C)CN(C(=O)c1cccc(Cl)c1)c1c(N)n(Cc2ccccc2)c(=O)[nH]c1=O	2	.	-5	-4	.	.	.
CC(C)(C)OC(=O)[C@H](Cc1ccccc1)NC(=O)c1nc[nH]c1C(=O)N[C@@H](Cc1ccccc1)C(=O)OC(C)(C)C	6	0	2	1	.	.	.
CCCCCCCCCC[N+](C)(C)CC/C=C1/c2ccccc2Sc2ccc(Cl)cc21	10	0	9	48*	38	-2	1
CN1C(=O)c2ccc(N3CCCC3)cc2C1=O	0	-10	3	-8	.	.	.
O=C(N/N=C/c1ccoc1)c1cccc(OC(F)(F)C(F)F)c1	2	-2	2	-1	.	.	.
O=C(c1nc[nH]c1C(=O)N1CCN(c2ccccc2)CC1)N1CCN(c2ccccc2)CC1	-6	.	-2	0	.	.	.
Cc1cc2ncn(/N=C/c3ccc([N+](=O)[O-])o3)c2cc1C	7	-3	11	50*	50*	-22	20
CCOc1ccc(CCNC(=O)Cn2c(=O)c3cccn3c3cccnc32)cc1	2	2	6	42*	2	-11	-5
O=C1NC(=S)SC1=Cc1ccc2c(c1)OCO2	-1	.	5	4	.	.	.
CCN(CC)c1ccc(NC(=O)CCCOc2cccc(C)c2)cc1	1	.	-5	2	.	.	.
SMILES	HNF4A DNA FP	TPT1 inh	CSN deneddyl inh	Rpn11 block	Rpn11 confirm	MMP-2 counter	Thrombin FP
COc1cc(/C=C2\C(=N)N3N=C(S(C)(=O)=O)SC3=NC2=O)ccc1OC(=O)c1ccco1	19	1	23	44*	5	-20	7
Cc1c(Cc2ccccc2)sc(NC(=O)/C=C/c2cccc3ccccc23)c1C(N)=O	4	-1	2	38*	-6	-8	-33
Cc1cc(C)c2c(N)c3cccc(C)c3nc2n1	-5	12	10	67*	54*	-29	8
CC(C)(C)c1ccc(/C=N/N2C(=O)CSC2=S)cc1	3	7	6	48*	18	38	14
COc1ccc(/C=N/Nc2ncnc3c2[nH]c2ccccc23)c(OC)c1OC	1	2	1	-9	.	.	.
COc1cc(/C=C/c2[nH]c(=O)[nH]c(=O)c2[N+](=O)[O-])ccc1OCCC(C)C	1	-4	0	56*	28	-20	-20
Cc1nc(SCc2nc3ccccc3[nH]2)c2oc3cc(Br)ccc3c2n1	15	.	23	83*	45*	5	43*
COc1ccc(CCNc2ccc(C(CC(N)=O)NC(=O)Cc3ccc(Br)cc3)cc2[N+](=O)[O-])cc1 (centres undefined)	20	20	4	55*	16	-21	-20
COc1cccc2cc(C(=O)Nc3ccc(F)cc3)c(=Nc3ccc(C(=O)O)cc3)oc12	-83	0	26	128*	117*	-4	-17
N#Cc1ccc(S(=O)(=O)N2CCC(C(=O)N3CCN(Cc4ccc5c(c4)OCO5)CC3)CC2)cc1	0	.	8	1	.	.	.
O=C(COC(=O)Cc1ccc(S(=O)(=O)N2CCOCC2)s1)Nc1ccccc1Cl	5	.	0	7	.	.	.
COc1ccc(N=C2S/C(=C\c3ccc(C)s3)C(=O)N2CC(C)C)cc1	3	-1	2	100*	-3	-3	3
COC(=O)C(Sc1ccc(Cl)cc1)C1SC(=S)N(Cc2ccccc2)C1=O (centres undefined)	13	.	3	56*	-13	-5	-5
O=C(Nc1nc(-c2nc3ccccc3s2)cs1)c1ccco1	27	2	9	191*	140*	18	24
C=CC[C@]12CCc3sccc3C1N(c1ccc(C(=O)OCC)cc1)C2=O (some centres undefined)	4	.	-1	1	.	.	.
COc1ccc2cc(/C=C3\SC(=S)NC3=O)c(N3CCOCC3)nc2c1	24	11	21	55*	48*	25	+
